Activity calls are given as the source filed them. The rule behind the calls is not given here.
Assays:
Rattus norvegicus [1] = experiment: Effect on spontaneous pain in Sprague-Dawley rat SNL model assessed as duration of paw withdrawal at 100 mg/kg, ip after 2 hrs; type: functional; details: route intraperitoneal
Method in brief: (§1)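 Rats underwent left L5 spinal nerve ligation (Kim and Chung) under i.p. pentobarbital (65 mg/kg). Spontaneous pain is recorded for 5 min after 10 min acclimatization, as cumulative duration the ipsilateral paw is lifted, excluding locomotor lifts. Dosing is 100 mg/kg i.p. in 30% v/v PEG 400/water, with testing at 0.5–2.5 h. Four rats, mean ± SEM versus predrug, one-way ANOVA with Bonferroni.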

Rattus norvegicus [2] = experiment: Anti-cold allodynia effect in Sprague-Dawley rat SNL model assessed as duration of paw withdrawal 100 mg/kg, ip after 1 hrs; type: functional; details: route intraperitoneal
Method in brief: (§2)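 Left L5 spinal nerve ligation under pentobarbital (65 mg/kg i.p.). Allodynic rats dosed i.p. 100 mg/kg, vehicle 30% v/v PEG 400 in water. Acetone (100-200 µL) misted onto midplantar affected paw after 10 min acclimatization; paw withdrawal duration, mean of three samples at least 3 min apart; n = 4 rats.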

Rattus norvegicus [3] = experiment: Anti-cold allodynia effect in Sprague-Dawley rat SNL model assessed as duration of paw withdrawal 100 mg/kg, ip after 0.5 hr; type: functional; details: route intraperitoneal; method in brief: as §2
Rattus norvegicus [4] = experiment: Anti-cold allodynia effect in Sprague-Dawley rat SNL model assessed as duration of paw withdrawal 100 mg/kg, ip after 2.5 hrs; type: functional; details: route intraperitoneal; method in brief: as §2
Mus musculus [5] = experiment: Anticonvulsant activity in Swiss Albino mouse at 300 mg/kg, ip after 4 hrs by scPIC test; type: functional, organism-based; set-up: dose 300 mg/kg
Method in brief: (§3)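 Mice (Swiss, 20-25 g) given i.p. doses of 30, 100 and 300 mg/kg under ADD program protocols, three per group, examined at 0.5 and 4 h in MES, scPTZ, scSTY or scPIC seizure tests. Value is the minimum dose protecting half or more of the mice.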

Rattus norvegicus [6] = experiment: Anti-cold allodynia effect in Sprague-Dawley rat SNL model assessed as duration of paw withdrawal 100 mg/kg, ip after 2 hrs; type: functional; details: route intraperitoneal; method in brief: as §2
Mus musculus [7] = experiment: Anticonvulsant activity in Swiss Albino mouse at 300 mg/kg, ip after 0.5 hr by MES test; type: functional, organism-based; set-up: dose 300 mg/kg; method in brief: as §3
Rattus norvegicus [8] = experiment: Effect on spontaneous pain in Sprague-Dawley rat SNL model assessed as duration of paw withdrawal at 100 mg/kg, ip after 1 hr; type: functional; details: route intraperitoneal; method in brief: as §1
Mus musculus [9] = experiment: Anticonvulsant activity in Swiss Albino mouse at 300 mg/kg, ip after 4 hrs by scSTY test; type: functional, organism-based; set-up: dose 300 mg/kg; method in brief: as §3
Rattus norvegicus [10] = experiment: Antihyperalgesic effects in Sprague-Dawley rat CCI model assessed as duration of paw withdrawal at 100 mg/kg, ip after 1 hr; type: functional; details: route intraperitoneal
Rattus norvegicus [11] = experiment: Anti-cold allodynia effect in Sprague-Dawley rat SNL model assessed as duration of paw withdrawal 100 mg/kg, ip after 1.5 hrs; type: functional; details: route intraperitoneal; method in brief: as §2
Rattus norvegicus [12] = experiment: Anti-dynamic allodynia effect in Sprague-Dawley rat SNL model assessed as latency to paw withdrawal 100 mg/kg, ip after 1 hr; type: functional; details: route intraperitoneal
Method in brief: (§4)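 Left L5 spinal nerve ligation rats, tested preoperatively and 9 days postoperatively, then given 100 mg/kg i.p. (vehicle 30% v/v PEG 400 in water). After 10 min acclimatization, plantar surface of affected paw stroked mildly with a cotton-bud; paw lift response recorded. n = 4; retested 0.5-2.5 h post-dose.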

Rattus norvegicus [13] = experiment: Effect on spontaneous pain in Sprague-Dawley rat SNL model assessed as duration of paw withdrawal at 100 mg/kg, ip after 0.5 hr; type: functional; details: route intraperitoneal; method in brief: as §1
Rattus norvegicus [14] = experiment: Anti-dynamic allodynia effect in Sprague-Dawley rat SNL model assessed as latency to paw withdrawal 100 mg/kg, ip after 0.5 hr; type: functional; details: route intraperitoneal; method in brief: as §4
Mus musculus [15] = experiment: Anticonvulsant activity in Swiss Albino mouse at 300 mg/kg, ip after 0.5 hr by scSTY test; type: functional, organism-based; set-up: dose 300 mg/kg; method in brief: as §3
Rattus norvegicus [16] = experiment: Anti-dynamic allodynia effect in Sprague-Dawley rat SNL model assessed as latency to paw withdrawal 100 mg/kg, ip after 2 hrs; type: functional; details: route intraperitoneal; method in brief: as §4
Rattus norvegicus [17] = experiment: Anti-dynamic allodynia effect in Sprague-Dawley rat SNL model assessed as latency to paw withdrawal 100 mg/kg, ip after 2.5 hrs; type: functional; details: route intraperitoneal; method in brief: as §4
Rattus norvegicus [18] = experiment: Effect on spontaneous pain in Sprague-Dawley rat CCI model assessed as duration of paw withdrawal at 100 mg/kg, ip after 1 hr; type: functional; details: route intraperitoneal
Method in brief: (§5)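 CCI rats (n = 4) dosed 100 mg/kg i.p. (vehicle 30% v/v PEG 400 in water). After 10 min acclimatization in a cage 5 cm above ground, cumulative time the ipsilateral paw was held off the floor over 5 min recorded, excluding locomotion lifts. Mean ± SEM; ANOVA/Bonferroni versus predrug.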

Mus musculus [19] = experiment: Analgesic activity in Swiss Albino mouse assessed as inhibition of acetic acid-induced writhing responses at 100 mg/kg, ip; type: functional; details: route intraperitoneal
Method in brief: (§6)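 Mice in groups of six dosed i.p. at 100 mg/kg, controls receiving 30% v/v PEG 400 in water. Writhing induced by i.p. 0.1 mL of 3% v/v acetic acid 1 h after drug. Writhes (abdominal stretch with at least one hind limb extended) counted over 30 min; % inhibition calculated. Mean ± SEM, Student's t test.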

Mus musculus [20] = experiment: Anticonvulsant activity in Swiss Albino mouse at 300 mg/kg, ip after 4 hrs by MES test; type: functional, organism-based; set-up: dose 300 mg/kg; method in brief: as §3
Rattus norvegicus [21] = experiment: Effect on spontaneous pain in Sprague-Dawley rat CCI model assessed as duration of paw withdrawal at 100 mg/kg, ip after 2.5 hrs; type: functional; details: route intraperitoneal
Method in brief: (§7)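 Unilateral CCI of sciatic nerve (Bennett and Xie) in Sprague-Dawley rats under i.p. pentobarbital sodium (65 mg/kg). Spontaneous pain is scored over 5 min after 10 min acclimatization, as cumulative time the ipsilateral paw is held off the floor. Paw lifts from locomotion or repositioning are excluded. Drug is given at 100 mg/kg i.p. with 30% v/v PEG 400 vehicle. Mean ± SEM, n = 4, compared with predrug by ANOVA/Bonferroni.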

Mus musculus [22] = experiment: Anticonvulsant activity in Swiss Albino mouse at 300 mg/kg, ip after 0.5 hr by scPIC test; type: functional, organism-based; set-up: dose 300 mg/kg; method in brief: as §3
Rattus norvegicus [23] = experiment: Effect on spontaneous pain in Sprague-Dawley rat SNL model assessed as duration of paw withdrawal at 100 mg/kg, ip after 2.5 hrs; type: functional; details: route intraperitoneal; method in brief: as §1
Mus musculus [24] = experiment: Anticonvulsant activity in Swiss Albino mouse at 300 mg/kg, ip after 0.5 hr by scPTZ test; type: functional, organism-based; set-up: dose 300 mg/kg; method in brief: as §3
Rattus norvegicus [25] = experiment: Antihyperalgesic effects in Sprague-Dawley rat CCI model assessed as duration of paw withdrawal at 100 mg/kg, ip after 2.5 hrs; type: functional; details: route intraperitoneal
Rattus norvegicus [26] = experiment: Effect on spontaneous pain in Sprague-Dawley rat SNL model assessed as duration of paw withdrawal at 100 mg/kg, ip after 1.5 hrs; type: functional; details: route intraperitoneal; method in brief: as §1
Rattus norvegicus [27] = experiment: Effect on spontaneous pain in Sprague-Dawley rat CCI model assessed as duration of paw withdrawal at 100 mg/kg, ip after 0.5 hr; type: functional; details: route intraperitoneal; method in brief: as §5
Mus musculus [28] = experiment: Analgesic activity in Swiss Albino mouse assessed as number of acetic acid-induced writhing per 30 min after 100 mg/kg, ip; type: functional; details: route intraperitoneal; method in brief: as §6
Rattus norvegicus [29] = experiment: Anti-dynamic allodynia effect in Sprague-Dawley rat SNL model assessed as latency to paw withdrawal 100 mg/kg, ip after 1.5 hrs; type: functional; details: route intraperitoneal; method in brief: as §4
Mus musculus [30] = experiment: Neurotoxicity in Swiss Albino mouse at 300 mg/kg, ip after 4 hrs by rotarod test; type: functional, organism-based; set-up: dose 300 mg/kg
Method in brief: (§8)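 Swiss mice (20-25 g) are trained on an accelerating rotorod (10 rpm, 3.2 cm rod), then injected i.p. at 30, 100 or 300 mg/kg, with three per group. Neurotoxicity means failure to keep equilibrium for at least 1 min in each of three trials, checked at 0.5 and 4 h. The value reported is the minimum dose affecting half or more of the mice.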

Rattus norvegicus [31] = experiment: Effect on spontaneous pain in Sprague-Dawley rat CCI model assessed as duration of paw withdrawal at 100 mg/kg, ip after 1.5 hrs; type: functional; details: route intraperitoneal; method in brief: as §7
Rattus norvegicus [32] = experiment: Antihyperalgesic effects in Sprague-Dawley rat CCI model assessed as duration of paw withdrawal at 100 mg/kg, ip after 1.5 hrs; type: functional; details: route intraperitoneal
Rattus norvegicus [33] = experiment: Antihyperalgesic effects in Sprague-Dawley rat CCI model assessed as duration of paw withdrawal at 100 mg/kg, ip after 2 hrs; type: functional; details: route intraperitoneal
Rattus norvegicus [34] = experiment: Antihyperalgesic effects in Sprague-Dawley rat CCI model assessed as duration of paw withdrawal at 100 mg/kg, ip after 0.5 hr; type: functional; details: route intraperitoneal
Rattus norvegicus [35] = experiment: Effect on spontaneous pain in Sprague-Dawley rat CCI model assessed as duration of paw withdrawal at 100 mg/kg, ip after 2 hrs; type: functional; details: route intraperitoneal; method in brief: as §7
Mus musculus [36] = experiment: Neurotoxicity in Swiss Albino mouse at 300 mg/kg, ip after 0.5 hr by rotarod test; type: functional, organism-based; set-up: dose 300 mg/kg; method in brief: as §8

C/C(=N\NC(=O)NCCCC(=O)O)c1ccc(C)cc1
Activity (Rattus norvegicus [1]): 2.9 s | Activity (Rattus norvegicus [2]): 23.9 s | Activity (Rattus norvegicus [3]): 27.2 s | Activity (Rattus norvegicus [4]): 14.3 s | Activity (Mus musculus [5]): inactive | Activity (Rattus norvegicus [6]): 10.7 s | Activity (Mus musculus [7]): inactive | Activity (Rattus norvegicus [8]): 11.1 s | Activity (Mus musculus [9]): inactive | Activity (Rattus norvegicus [10]): 13.2 s | Activity (Rattus norvegicus [11]): 12.9 s | Activity (Rattus norvegicus [12]): 9.1 s | Activity (Rattus norvegicus [13]): 22.2 s | Activity (Rattus norvegicus [14]): 12.5 s | Activity (Mus musculus [15]): inactive | Activity (Rattus norvegicus [16]): 12.4 s | Activity (Rattus norvegicus [17]): 12.02 s | Activity (Rattus norvegicus [18]): 21.8 s | inhibition in vivo at 100 mg/kg (Mus musculus [19]): 82% | Activity (Mus musculus [20]): inactive | Activity (Rattus norvegicus [21]): 10.7 s | Activity (Mus musculus [22]): Active | Activity (Rattus norvegicus [23]): 3.1 s | Activity (Mus musculus [24]): Active | Activity (Rattus norvegicus [25]): 4.2 s | Activity (Rattus norvegicus [26]): 6.4 s | Activity (Rattus norvegicus [27]): 23.9 s | Activity (Mus musculus [28]): 32.5 | Activity (Rattus norvegicus [29]): 10.9 s | Activity (Mus musculus [30]): inactive | Activity (Rattus norvegicus [31]): 18.3 s | Activity (Rattus norvegicus [32]): 9.6 s | Activity (Rattus norvegicus [33]): 5.3 s | Activity (Rattus norvegicus [34]): 27.3 s | Activity (Rattus norvegicus [35]): 10.9 s | Activity (Mus musculus [36]): Active
